The text below walks through data of ChEMBL document CHEMBL1138889, “Development of N-2,4-pyrimidine-N-phenyl-N'-phenyl ureas as inhibitors of tumor necrosis factor alpha (TNF-alpha) synthesis. Part 1” (Bioorg Med Chem Lett, 2006).

One experiment deals with T1, Mitogen-activated protein kinase 14 (Homo sapiens, UniProt Q16539). Nature of the experiment: Inhibition of LPS-stimulated TNFalpha production in human THP1 cells. The class given is functional, cell-based, THP-1.
T1 sequence (Q16539 whole entry): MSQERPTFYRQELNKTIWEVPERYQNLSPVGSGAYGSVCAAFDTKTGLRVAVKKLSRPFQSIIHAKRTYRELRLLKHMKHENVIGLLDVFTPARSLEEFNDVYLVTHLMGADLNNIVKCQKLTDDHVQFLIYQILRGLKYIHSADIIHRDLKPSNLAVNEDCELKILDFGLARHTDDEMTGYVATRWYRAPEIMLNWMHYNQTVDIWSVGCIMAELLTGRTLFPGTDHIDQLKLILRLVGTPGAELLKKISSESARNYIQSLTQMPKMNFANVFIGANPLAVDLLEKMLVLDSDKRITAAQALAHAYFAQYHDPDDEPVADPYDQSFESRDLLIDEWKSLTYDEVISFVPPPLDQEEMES
Conditions: not given
An outline of the steps: (§1)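 THP-1 human monocytic cells, in duplicate cultures, were preincubated with or without inhibitor for 15 min. TNF-α release was then stimulated with LPS at 1 µg/ml final. Secreted TNF-α was quantified by ELISA 4 h after stimulation. Cell viability after the 4 h incubation was assessed by MTS assay.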
The IC50 is the concentration at which inhibition is half-maximal. Low values mean greater potency, high ones weaker potency. `COC[C@H](C)Nc1nccc(N(C(=O)Nc2ccccc2F)c2ccc(F)cc2)n1` registered a half-inhibitory concentration (IC50) of 2880 nM.
On the same count and under the same terms, the result for `COC[C@H](C)Nc1nccc(N(C(=O)Nc2ccccc2C)c2ccccc2)n1` reads 1000 nM; that for `COC[C@H](C)Nc1nccc(N(C(=O)Nc2ccccc2Cl)c2ccc(F)cc2)n1`, 3100 nM; that for `O=C(Nc1ccccc1Cl)N(c1ccc(F)cc1)c1ccnc(NC2CCOCC2)n1`, 539 nM.
On the same count and under the same terms, as for `COc1ccc(N(C(=O)Nc2ccccc2C)c2ccnc(N[C@@H](C)C(C)(C)O)n2)cc1`, the figure is 135 nM; as for `COC[C@H](C)Nc1nccc(N(C(=O)Nc2ccccc2Cl)c2ccc(N(C)C)cc2)n1`, > 5000 nM.
Still for that read-out and setting: as for `C[C@H](Nc1nccc(N(C(=O)Nc2ccccc2Cl)c2ccccc2)n1)C(C)(C)O`, the figure is 718 nM; as for `CCCS(=O)(=O)N1CCC(Nc2nccc(N(C(=O)Nc3ccccc3Cl)c3ccc(F)cc3)n2)CC1`, 1420 nM; as for `COc1ccc(N(C(=O)Nc2ccccc2Cl)c2ccnc(N[C@@H](C)C(C)(C)O)n2)cc1`, 92 nM.
As for `C[C@H](Nc1nccc(N(C(=O)Nc2ccccc2Cl)c2ccc(F)cc2)n1)c1ccccc1` (stereo in doubt; 5i), the IC50 was > 5000 nM.
Still for that read-out and setting: as for `COC[C@H](C)Nc1nccc(N(C(=O)Nc2ccc(C(F)(F)F)cc2)c2ccc(F)cc2)n1`, the figure is > 5000 nM; as for `COC[C@H](C)Nc1nccc(N(C)C(=O)Nc2ccccc2C)n1`, > 5000 nM; as for `C[C@H](Nc1nccc(N(C(=O)Nc2ccccc2Cl)c2ccc(F)cc2)n1)C(C)(C)O`, 122 nM.
`CCOC(=O)N1CCC(Nc2nccc(N(C(=O)Nc3ccccc3Cl)c3ccc(F)cc3)n2)CC1` yielded an IC50 of 3610 nM.
Still for that read-out and setting: the result for `C[C@H](Nc1nccc(N(C(=O)Nc2ccccc2Cl)c2ccc(F)cc2)n1)c1ccccc1` (stereo in doubt; 5h) reads 843 nM; that for `Cc1ccccc1NC(=O)N(c1ccc(N(C)C)cc1)c1ccnc(N[C@@H](C)c2ccccc2)n1`, > 5000 nM.
Same read-out and setting: the result for `Cc1ccccc1NC(=O)N(c1ccc(F)cc1)c1ccnc(N[C@@H](C)C(C)(C)O)n1` reads 176 nM; that for `COC[C@H](C)Nc1nccc(N(C(=O)Nc2ccccc2C)c2ccc(F)cc2)n1`, 3650 nM.
The same measure, in the same setting: the result for `COCC(C)Nc1nccc(N(N)C(=O)Nc2ccccc2Cl)n1` (single isomer, unassigned) reads > 5000 nM.
Regarding `O=C(Nc1ccccc1Cl)N(c1ccc(F)cc1)c1ccnc(N2CCOCC2)n1`, the IC50 was > 5000 nM.
Consider `C[C@H](Nc1nccc(N(C(=O)Nc2ccccc2Cl)c2cccc(F)c2)n1)c1ccccc1`, for which the IC50 turned out to be 6160 nM.
The same measure, in the same setting: the result for `CN1CCN(c2nccc(N(C(=O)Nc3ccccc3Cl)c3ccc(F)cc3)n2)CC1` reads > 5000 nM.

In a further experiment the target is T1, Mitogen-activated protein kinase 14. The experiment is described as follows: Inhibition of LPS-stimulated TNFalpha production in human THP1 cells at 1 uM. The following applies: THP-1. Type of experiment: functional, cell-based. An outline of the steps: as §1
By inhibition is commonly meant the relative decrease from the control value, in per cent. The low end stands for little suppression, the high end for strong suppression. In turn, `C[C@H](Nc1nccc(N(C(=O)Nc2c(Cl)cccc2Cl)c2ccc(F)cc2)n1)C(C)(C)O` displayed an inhibition of 63%.
